# Experimental data collected from several papers.
# Compare with care: the assays were run in different laboratories.
# Target: Phosphorylase b kinase gamma catalytic chain, liver/testis isoform (PHKG2, Homo sapiens, UniProt P15735)
# One construct used (P15735 1-406): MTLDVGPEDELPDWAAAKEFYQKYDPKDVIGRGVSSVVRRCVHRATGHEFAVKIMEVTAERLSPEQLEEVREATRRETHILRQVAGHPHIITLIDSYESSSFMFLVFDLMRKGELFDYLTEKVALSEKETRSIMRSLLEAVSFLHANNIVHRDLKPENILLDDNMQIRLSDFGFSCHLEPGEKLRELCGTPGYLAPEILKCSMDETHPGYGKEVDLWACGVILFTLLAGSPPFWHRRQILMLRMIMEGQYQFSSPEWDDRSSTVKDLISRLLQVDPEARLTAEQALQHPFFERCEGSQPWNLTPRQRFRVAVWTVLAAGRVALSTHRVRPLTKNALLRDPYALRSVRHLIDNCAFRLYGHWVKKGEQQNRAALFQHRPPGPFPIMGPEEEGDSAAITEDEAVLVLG
SMILES,read-out,mode,method,concentration,quantity,value
CC(C)(C)c1cc(C=C(C#N)C#N)cc(Br)c1O,enzyme activity,inhibitor,,0.5 µM,remaining activity,106%
COc1ncccc1-c1cnn2ccc(N3CCN(C(=O)OC(C)C)CC3)nc12,binding,,competition with immobilised ligand,1 µM,remaining binding,100%
Cn1cc(-c2cc(F)cc(N3CCn4c(cc5c4CCCC5)C3=O)c2CO)cc(Nc2ccc(N3CCN(C4COC4)CC3)cn2)c1=O,enzyme activity,inhibitor,,0.1 µM,inhibition,8%
O=c1[nH]c2ccccc2n1C1CCN(Cc2ccc(-c3[nH]c4cc5ncnc5cc4nc3-c3ccccc3)cc2)CC1,cell-free assay,,,0.5 µM,remaining signal,104%
Cc1nn(C)cc1-c1nc2c(N3CCN(Cc4ccc(Cl)cc4)CC3)c(Cl)cnc2[nH]1,binding,,competition with immobilised ligand,1 µM,remaining binding,100%
Cn1cncc1[C@@](O)(COc1ccc(C#N)cc1-c1ccc(OC(F)(F)F)cc1)c1ccc(C#N)cc1,cell-free assay,,competition with immobilised ligand,1 µM,remaining binding,92%
Cn1cc(-c2cccc(N3CCc4c(sc5c4CC(C)(C)C5)C3=O)c2CO)cc(Nc2ccncn2)c1=O,enzyme activity,inhibitor,,1 µM,inhibition,-1%
O=C(NCc1ncc(C(F)(F)F)cc1Cl)c1ccc2c(c1)C1(CCS(=O)(=O)CC1)[C@H](C1CC1)N2S(=O)(=O)c1ccc(F)cc1,cell-free assay,,competition with immobilised ligand,1 µM,remaining binding,96%
Nc1ncc(-c2nc(N3CCOCC3)nc(N3CCOCC3)n2)c(C(F)F)n1,binding,,competition with immobilised ligand,10 µM,remaining binding,67%
